Calls of active or inactive are those of the source.
Assays:
Cavia porcellus [1] = species on record: Cavia porcellus; experiment: Induction of positive inotropic activity in guinea pig atrium assessed as atrial contractility up to 10^-4 M; format: functional, tissue-based; conditions: Cardiac atrium
Method in brief: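 Left auricle from guinea pig in Krebs-Henseleit solution, 32 °C, gassed with O2 containing 5% CO2, resting tension about 1 g. Paced by rectangular pulses (10 ms, 100/min) at 20% above threshold voltage. Change in isometric contraction calculated relative to control atria.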

Cavia porcellus [2] = species on record: Cavia porcellus; experiment: Inhibition of Na+/K+ ATPase-mediated phosphohydrolase activity in guinea pig myocardium up to 10^-4 M after 30 mins; format: tissue-based
Method in brief: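 Crude membrane preparation from guinea pig myocardium, holding both (Na+,K+)ATPase and Mg2+-ATPase. Incubated 37 °C, 30 min; substrate consumption under 15% without drug. Activity measured as inorganic phosphate liberated per mg protein per hour. Na+,K+ component taken as total minus Mg2+-ATPase activity, the latter measured without Na+ and K+. Drug range 10^-8–10^-4 M, duplicates.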

SMILES	inhibition (Cavia porcellus [2])	Activity (Cavia porcellus [1])
C[C@]12CC[C@H](O)C[C@@H]1CC[C@@H]1[C@@H]2CC[C@]2(C)[C@@H](/C=C/C#N)CC[C@@H]12	inactive	inactive
C[C@]12CC[C@H](O)C[C@H]1CC[C@@H]1[C@@H]2CC[C@]2(C)[C@@H](/C=C\C#N)CC[C@@H]12	inactive	inactive
C[C@]12CC[C@H]3[C@@H](CCC4=C[C@@H](O)CC[C@@]43C)[C@@H]1CC[C@@H]2/C=C\C#N	inactive	inactive
COC(=O)/C=C/[C@H]1CC[C@H]2[C@@H]3CCC4=C[C@@H](O)CC[C@]4(C)[C@H]3CC[C@]12C	inactive	inactive
C[C@]12CC[C@H]3[C@@H](CCC4=C[C@@H](O)CC[C@@]43C)[C@@H]1CC[C@@H]2/C=C/C#N	inactive	inactive

The next lines start with results.

inhibition (Cavia porcellus [2])	SMILES	Activity (Cavia porcellus [1])
inactive	COC(=O)/C=C/[C@H]1CC[C@H]2[C@@H]3CC[C@H]4C[C@@H](O)CC[C@]4(C)[C@H]3CC[C@]12C	inactive
inactive	COC(=O)/C=C/[C@H]1CC[C@H]2[C@@H]3CC[C@@H]4C[C@@H](O)CC[C@]4(C)[C@H]3CC[C@]12C	inactive
inactive	C[C@]12CC[C@@H](O)C[C@H]1CC[C@@H]1[C@@H]2CC[C@]2(C)[C@@H](/C=C/C#N)CC[C@@H]12	inactive
inactive	C[C@]12CC[C@@H](O)C[C@H]1CC[C@@H]1[C@@H]2CC[C@]2(C)[C@@H](/C=C\C#N)CC[C@@H]12	inactive
inactive	C[C@]12CC[C@H](O)C[C@@H]1CC[C@@H]1[C@@H]2CC[C@]2(C)[C@@H](/C=C\C#N)CC[C@@H]12	inactive
inactive	COC(=O)/C=C/[C@H]1CC[C@H]2[C@@H]3CC[C@@H]4C[C@H](O)CC[C@]4(C)[C@H]3CC[C@]12C	inactive
inactive	C[C@]12CC[C@H](O)C[C@H]1CC[C@@H]1[C@@H]2CC[C@]2(C)[C@@H](/C=C/C#N)CC[C@@H]12	inactive

Reference: ChEMBL document CHEMBL3228034, “Cardenolide analogues. 9. Synthesis and biological activity of 17beta-carbomethoxyethylene and 17beta-cyanoethylene 14alpha-H steroids” (J Med Chem, 1979)
